Measurements published in ChEMBL document CHEMBL4513216, “Probing the Open Global Health Chemical Diversity Library for Multistage-Active Starting Points for Next-Generation Antimalarials” (ACS Infect Dis, 2020).

Test: Toxicity liver stage against HepG2, at 10uM
Assay type: cell-based
Set-up: test concentration 10 uM, cell line HepG2-A16-CD81EGFP
Details: human, HepG2-A16-CD81EGFP cells; read-out: INHIBITION
Outline: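 Uninfected HepG2-A16-CD81EGFP cells, 3 × 10^3 per well, 1536-well, plated on prespotted compound at 10 μM final, parasite-free screening media added to match infected plates; puromycin 10 μM positive, DMSO 0.5% negative; run in parallel with 48 h PbLuc assay at 37 °C, 5% CO2; viability by CellTiter-Glo luminescence, normalized to controls.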

Row | Structure (SMILES) | cytotoxicity at 10 µM [%]
1 | CC(=O)NCCC(=O)NCc1cccnc1-n1cnc2ccccc21 | -14.2
2 | COCCCNC(=O)NCc1cccn1Cc1ccccc1C | 2.88
3 | COc1ccc(NC(=O)CCNc2ncccn2)cn1 | -48.4
4 | Cc1cc(NCc2ccco2)nc2[nH]nc(N)c12 | -43.6
5 | Cc1nn(-c2ncccn2)c2c1C(c1cnn(C)c1)SCC(=O)N2 (stereo not given) | -45
6 | O=C1CSC(c2ccc(O)cc2)c2c(n(C3CCOCC3)[nH]c2=O)N1 (stereo not given) | 2.84
7 | O=S(=O)(NCC(c1ccsc1)N1CCCCCC1)c1cccs1 (stereo not given) | 2
8 | CCOCC(=O)NCC1CCN(Cc2ccsc2)CC1 | 11.1
9 | CN(C)C(=O)c1cnn2c1OCCC2 | -6.59
10 | CSc1ccccc1NC(=O)C1CSc2ncc(C)c(=O)n2C1 (stereo not given) | -1.31
11 | CC(=O)N1CCC2(CC1)C(=O)N(c1ccc(C)nc1)CCN2CC(C)C | 22.2
12 | O=C(C1CC1)N1CCC2(COCc3cnc(N4CCOCC4)nc32)C1 (stereo not given) | 5.31
13 | Cc1cc2nc(O)c(O)nc2cc1S(=O)(=O)NC1CC1 | 9.43
14 | Cc1nc(O)cc([C@@H]2CN(C(=O)C3CC3)C[C@H]2c2ccccc2F)n1 | 4.95
15 | Cc1cccc(C2(O)CCN(Cc3ccccc3N3CCCC3)CC2)c1 | 10.6
16 | Cc1cc(-c2cnc(NC3CCCCC3)nc2-c2ccco2)on1 | -16.4
17 | O=C(c1ccco1)N1CCCC(c2cc(C(F)(F)F)n3ncnc3n2)C1 (stereo not given) | -3.55
18 | Cc1cc(C)c2cc(CNCc3ccco3)c3nn(C)c(=O)n3c2c1 | -13.6
19 | Cc1cncc(C2CCCN(Cc3ccncc3)C2)n1 (stereo not given) | -9.8
20 | CC(=O)Nc1nc(C2CCN(C(=O)c3cccnc3)CC2)cs1 | -2.47
21 | CCc1nnsc1C(=O)NCc1nnc2n1CCC2 | 0.371
22 | COc1ccc(C(=O)N2CCOc3ccncc32)cc1 | 12.8

Row | Structure (SMILES) | cytotoxicity at 10 µM [%]
23 | CCN(CC)c1ncc(Cl)c(C(=O)NC2CCC(O)CC2)n1 (stereo not given) | -43.5
24 | N#Cc1ccccc1CN1CCc2sccc2C1 | -0.572
25 | CC(C)C(CNC(=O)CCn1cncn1)N1CCc2ccccc2C1 (stereo not given) | -162
26 | CC(=O)N1CC(C)CN(C(=O)c2cnccn2)c2ccccc21 (stereo not given) | 3.82
27 | N#Cc1cccc(NC(=O)N[C@H](CO)Cc2ccc(O)cc2)c1 | 0.597
28 | COc1cc(Cl)ccc1CNC(=O)N(C)C(C)CS(C)(=O)=O (stereo not given) | -50.1
29 | CC(Oc1cccc(Cl)c1)C(=O)Nc1cnn(CCN(C)C)c1 (stereo not given) | -12.5
30 | Cc1cc(C2NC(=O)CN2Cc2ccc(Br)cc2)cc(C)c1O (stereo not given) | 4.12
31 | Cc1ccc(-c2cc(CNCCn3cc(C)cn3)on2)cc1 | -7.22
32 | CCCn1cc(NC(=O)c2ccc(S(=O)(=O)CC)cc2)ccc1=O | 2.99
33 | CCn1ccnc1CNCC(c1ccc(C)s1)N1CCOCC1 (stereo not given) | 6.41
34 | COc1cccc(CN(C)C(=O)CN2CCN(c3nccs3)CC2)c1 | -3.98
35 | CNC(=O)CCNC(=O)Nc1cccc(Cl)c1SC(F)F | 1.29
36 | c1cnnc(N2CCCC(NCc3nc(-c4cccs4)no3)C2)c1 (stereo not given) | 15.8
37 | CN(C)C(=O)Cc1nc(CN2CCCC2Cn2cncn2)cs1 (stereo not given) | 8.58
38 | CC1CCCCN1C(=O)c1n[nH]c(=O)c2ccccc12 (stereo not given) | -0.402
39 | CC(CNS(C)(=O)=O)c1ccc(F)c(F)c1 (stereo not given) | -4.71
40 | CN(C)c1ccc(CCCNC(=O)NCC(O)c2cccs2)cc1 (stereo not given) | -2.59
41 | CN(Cc1ccco1)C(=O)Nc1ccc(=O)n(C)c1 | -43.1
42 | CC(NC(=O)N(C)Cc1ccncc1)c1cn(-c2ccccc2)nn1 (stereo not given) | -47.7
43 | CC(O)(CNC(=O)c1cccnc1-n1cccn1)c1ccsc1 (stereo not given) | 2.38
44 | COC(=O)CCN(C)Cc1cc(Br)cs1 | 0.311

Row | Structure (SMILES) | cytotoxicity at 10 µM [%]
45 | O=C(CCN1CCc2[nH]nc(C(F)(F)F)c2C1)Nc1ccccc1 | -1.2
46 | CC(C)(C)c1ncc(CNc2ccccc2Cn2cncn2)s1 | 48.7
47 | CC1(C)CN(Cc2csc(CS(C)(=O)=O)n2)Cc2ccccc21 | 6.38
48 | O=C(NCCN1CCCC1)c1cc2c(s1)CCN2c1ncccn1 | -108
49 | CN(C)C(=O)[C@H]1CCS(=O)(=O)[C@@H]2CN(c3ncccn3)C[C@H]12 | -103
50 | CC(C)n1c2ccccc2c2c1cc(C(=O)NC1CC1)n2C(=O)N(C)C | -109
51 | Cn1cc(C[C@H]2[C@H](O)CCN2C(=O)c2ccsc2)cn1 | -72.6
52 | CCc1ccccc1OC1CN(C(=O)c2ccnc(OC)c2)C1 | 32.8
53 | COc1cccc([C@H]2CN(C(=O)c3scc4c3CCCC4)C[C@@H]2N)c1 | -3.45
54 | CC(CCCC(C)(C)O)Nc1ccc(-c2nccn2C)nn1 (stereo not given) | 3.96
55 | CC(C)(C)c1cn(C2CCN(C(=O)c3cnccn3)CC2)nn1 | 14
56 | c1cnn(Cc2ccc(CN3CCC4(CCNCC4)C3)cc2)c1 | -15.6
57 | N[C@H]1CN(C(=O)c2ccc(Cl)cc2O)C[C@@H]1C1CC1 | -44.7
58 | COc1nc2c(cc1C(=O)N1CC[C@H](CO)[C@@H](O)C1)CCC2 | -42.4
59 | O[C@@H]1CN(c2cnc3ccccc3n2)CC[C@H]1c1ccc2c(c1)OCO2 | 22.4
60 | NCc1cc(NCC(c2ccccn2)N2CCOCC2)ncn1 (stereo not given) | -47.5
61 | CCOC(=O)CC(C)Nc1nc(C2CCCC2)nc2c1cnn2C (stereo not given) | -43.1
62 | CCc1ccc(CN(Cc2ccco2)C(C)C(C)C)nc1 (stereo not given) | -13.5
63 | Cc1nc(CC2CCN(Cc3ccc(CCC(C)(C)O)cc3)CC2)no1 | -0.94
64 | CN1CC2(CCCN(c3cc(N4CCCCC4)ncn3)C2)OC1=O (stereo not given) | -39.7
65 | CCCn1cc(C(=O)NCC(=O)NC2CC2)c(C)n1 | -3.91
66 | CCC(CC)CN1CCC(n2cc(C3CCCC3)nn2)CC1 | 3.92

Row | Structure (SMILES) | cytotoxicity at 10 µM [%]
67 | O=C1N(CCO)CCCC12CCN(Cc1nnc(C3CC3)o1)C2 (stereo not given) | 5.27
68 | Cc1nc(CCNC(=O)CC2CCN(C(C)C)CC2)sc1Cl | -194
69 | COCCNc1cc(-c2ccccc2C(N)=O)c2cc[nH]c2n1 | -2.32
70 | N[C@@H]1CC[C@H](C(=O)NCCn2cc(Cl)cn2)C1 | -36.4
71 | Cc1cc(C)n(CC(C)NCc2cnc3c(C)cccn23)n1 (stereo not given) | 1.44
72 | CCc1ncc2c(n1)CN(C(=O)c1c(C)[nH]c3c1C(=O)CCC3)C2 | -45.8
73 | Cc1nc(-n2cnnc2)ccc1-c1cccc2c1CCNC2 | 12.2
74 | OC1(CN2CCCC2)CCCN(Cc2cnc(-c3ccco3)nc2)C1 (stereo not given) | -6.84
75 | NCC1CCN(c2cnn(CCCn3cccn3)c(=O)c2)CC1 | -52.8
76 | COC(=O)[C@H]1C[C@@H](O)CCN1S(=O)(=O)c1cc(C)c(Cl)cc1C | -0.566
77 | Cc1nc(C)c(C)c(NCCSc2ccccn2)n1 | -4.23
78 | CN(C)C(=O)c1cc(-c2cnc(N)nc2)nc2cc(F)ccc12 | 2.54
79 | COc1coc(CN2CCCC(CCc3ccccc3F)C2)cc1=O (stereo not given) | -1.62
80 | CCn1ccnc1C1CCN(Cc2cccc(Cl)c2)CC1 | -9.45
81 | O=C(Cc1ccc(O)c(Cl)c1)N1CCCCC1CCn1cccn1 (stereo not given) | -13.6
82 | CCCC(C)CN1CCC(n2cc(C3CCCC3)nn2)CC1 (stereo not given) | 14.2
83 | Cc1cc(C)n(NC(=O)c2ccc(Cl)cc2Cl)c(=O)c1 | -7.05
84 | CC(C)c1ccc(CN2CCN(C(=O)c3cc(C4CC4)[nH]n3)CC2)cc1 | 39.7
85 | O=C(NCCCNc1ccc(C(F)(F)F)cn1)c1ccc2c(c1)OCO2 | -8.51
86 | CSCc1ccc(C(=O)NCCCNc2ccc(C(F)(F)F)cn2)cc1 | 3.84
87 | O=C(CS(=O)(=O)Cc1cc(Cl)c2c(c1)OCCCO2)NCC1CC1 | 1.07
88 | CCCC(C#N)NC(=O)c1cc(Br)c2c(c1)OCCO2 (stereo not given) | -9.2

Row | Structure (SMILES) | cytotoxicity at 10 µM [%]
89 | CCc1nc2n(n1)CC(NCc1nnc(C(C)C)o1)CC2 (stereo not given) | -15.7
90 | CC(=O)NCCNC(=O)CN1CCCC1c1c(C)nn(C)c1C (stereo not given) | -25.1
91 | COc1ccc(OCC(=O)NS(=O)(=O)c2ccc(Br)s2)cc1 | -0.383
92 | Cc1cccc(-n2ncc(C(=O)N3CCn4c(C)nnc4C3)c2C)c1 | 2.14
93 | O=C(COC[C@]12COC[C@H]1CN(C1CCC1)C2)N1CCCC1 | -102
94 | O=C(NCCc1cccs1)[C@]12COC[C@H]1CN(C1CCOCC1)C2 | -116
95 | CC(C)c1ccc(CN2CCC3(CCCN(c4nncs4)C3)C2)cc1 (stereo not given) | -1.15
96 | CCOC(=O)[C@]12CCCN(Cc3cccs3)C[C@H]1CN(CC(C)C)C2 | 10.8
97 | Cn1cc(CN2CC[C@@H]3[C@@H]2CCN3Cc2ccc3c(c2)OCO3)cn1 | -3.63
98 | COc1ccccc1C(=O)N1Cc2cc(C)ccc2OCC1CN(C)C (stereo not given) | 5.2
99 | c1cnc(N2CCCC(NCc3ccc(-n4ccnc4)cc3)C2)nc1 (stereo not given) | -7.55
100 | O=C(NC1CC(F)(F)C1)[C@]12COC[C@H]1CN(Cc1ccccc1)C2 | -108
101 | c1cnc(NCc2cncc3c2CCN(Cc2ccsc2)C3)nc1 | -74.4
102 | COc1ccccc1CN1C[C@@H]2COC[C@]2(COCc2ccncc2)C1 | -70.9
103 | O=C(CC1CCCC1)N1C[C@@H]2CCN(c3cccnc3)C[C@@H]2C1 | 4.24
104 | Fc1cnc(N2C[C@H]3CN(Cc4cccc(F)c4)C[C@H]3C2)nc1 | 10.4
105 | CN(C)C(=O)CN1C[C@H]2CCN(Cc3ccccc3)CC[C@H]2S1(=O)=O | 9.82
106 | Cc1nc(CN2CCc3ncnc(-c4ccsc4)c3CC2)cs1 | -79.8
107 | O=C(Nc1cccnc1)C1Cc2nc(-c3ccsc3)sc2N1CC1CC1 (stereo not given) | 14.5
108 | CC(Cc1ccccc1F)NC(=O)CCC1=NC(=C2N=CN=N2)NO1 (stereo not given) | 7.69
109 | CCNc1ncc(CN2C[C@@H]3CC[C@H]2CN(C(=O)C2CCC2)C3)cn1 | 6.29
110 | COc1cccc(-c2cccc(CN3C[C@H]4CC[C@@H](C3)N(C)C4=O)c2)c1 | 6.98
